One assay has as its system Staphylococcus aureus. Briefly: Antimicrobial activity against methicillin-resistant Staphylococcus aureus. The format is functional. The method, boiled down:
(§1)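 Broth microdilution: MRSA or VREF grown overnight at 37 °C in GYT medium (0.1% glucose, 0.25% yeast extract, 0.5% tryptone), adjusted to OD 0.04–0.06, then diluted 1:10. Test materials serially diluted 1:2, incubated 16–18 h at 37 °C. Vancomycin (MRSA) or penicillin G (VREF) as positive controls, DMSO as negative control. MIC read from OD600.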

For another assay, the system named is Enterococcus faecium. Briefly: Antimicrobial activity against vancomycin resistant Enterococcus faecium. Type of assay: functional. Put shortly: as §1
Assay [1] in a line: Cytotoxicity against human […] cell after 72 hrs by MTS assay. The format is functional, cell-based. The method, boiled down: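 HCT-116 colon carcinoma cells were preincubated overnight at 37 °C in 5% CO2/air. Test materials were serially diluted 1:4, with etoposide as positive control and DMSO as negative control. After 72 h, viability was read as MTS reduction to formazan at 490 nm. IC50 was calculated from the curves.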
For orientation: Tetrazolium assays rely on reduction of a dye to a coloured formazan, in cell work by metabolically active cells.

≈ marks a conversion by molar mass, not a printed value.

Regarding `C=C1CC[C@H](Cl)C(C)(C)[C@@H]1C[C@@]12OC(C)(C)[C@H](Cl)C=C1C(=O)c1c(cc(O)c(C)c1O)C2=O`, the MIC against Staphylococcus aureus and in the assay on Enterococcus faecium was 1.95 µg/mL (≈ 3.95 µM) each time.

Consider `C=C1CC[C@H](Cl)C(C)(C)[C@@H]1C[C@@]12OC(C)(C)[C@H](Cl)C[C@]1(Cl)C(=O)c1c(cc(O)c(C)c1O)C2=O`, for which the values for the MIC in the assay with Staphylococcus aureus and with Enterococcus faecium were 1.9 µg/mL (≈ 3.59 µM) and 3.9 µg/mL (≈ 7.36 µM), respectively. In addition, in assay [1], inhibition was half-maximal at 1.84 µg/mL (≈ 3.47 µM) (IC50).

Regarding `Cc1c(O)cc2c(c1O)C(=O)[C@H]1C[C@@H](Cl)C(C)(C)O[C@@]1(C[C@H]1C(C)(C)[C@@H](Cl)CC[C@]1(C)O)C2=O`, the results for the MIC in the assay with Staphylococcus aureus and against Enterococcus faecium were 1.95 µg/mL (≈ 3.8 µM) and 3.9 µg/mL (≈ 7.6 µM), respectively. Further, the IC50 (as a rule, the midpoint of a concentration-inhibition curve) in assay [1] is 2.4 µg/mL (≈ 4.67 µM).

Consider `Cc1c(O)cc2c(c1O)C(=O)C1=C[C@@H](Cl)C(C)(C)O[C@@]1(C[C@H]1C(C)(C)[C@@H](Cl)CC[C@]1(C)O)C2=O`, for which the MIC in the assay on Staphylococcus aureus and against Enterococcus faecium was 15.6 µg/mL (≈ 30.5 µM) each time. Besides, inhibition in assay [1] was half-maximal at 0.97 µg/mL (≈ 1.9 µM) (IC50).

For the origin of these results see ChEMBL document CHEMBL1158787, “Antibiotic terpenoid chloro-dihydroquinones from a new marine actinomycete” (J Nat Prod, 2005).
